The nature of test [1]: Antiproliferative activity against human HCC827 cells at 10 uM after 72 hrs by MTS assay. Format: functional. On the technique in general: Tetrazolium dyes change colour on reduction, which living cells bring about.
A short description of test [2]: Antiproliferative activity against human Bel7402 cells at 10 uM after 72 hrs by MTS assay. Format: functional, Bel-7402.
Test [3] is described as follows: Antiproliferative activity against human SGC7901 cells at 10 uM after 72 hrs by MTS assay. Format: functional, SGC-7901.
Another test concerns U-251. As to the kind of experiment: Antiproliferative activity against human U251 cells at 10 uM after 72 hrs by MTS assay. The test is classed as functional. Summed up:
(§1)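 Single-concentration screen. Cells at 4 × 10^4 cells/ml, seeded and incubated overnight, then given 10 µM compound in DMSO for 72 h (37 °C, 5% CO2), with DMSO-only controls. MTS added for 4 h and A490 read. Percent inhibition = (1 − OD490 treated/OD490 control) × 100, from triplicate experiments.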

In the next test the test system is A549. As to the kind of experiment: Antiproliferative activity against human A549 cells at 10 uM after 72 hrs by MTS assay. Format: functional.
A short description of test [4]: Antiproliferative activity against human SKBR3 cells at 10 uM after 72 hrs by MTS assay. The test is classed as functional, SK-BR-3. In a few lines:
as §1

The next test relates to NCI-H1975. Nature of the test: Antiproliferative activity against human NCI-H1975 cells at 10 uM after 72 hrs by MTS assay. Format: functional. Summed up: as §1
Test [5] in a line: Antiproliferative activity against human PM8910 cells at 10 uM after 72 hrs by MTS assay. Format: functional.
Test [6] is described as follows: Antiproliferative activity against human H460 cells at 10 uM after 72 hrs by MTS assay. The test is classed as functional, NCI-H460.

The record followed here is ChEMBL document CHEMBL3352626, “Synthesis and biological evaluation of novel oxindole-based RTK inhibitors as anti-cancer agents” (Bioorg Med Chem, 2014).

Consider `O=C1Nc2ncccc2/C1=C/c1c[nH]c2ccc(Br)cc12`, for which the Activity in test [1] was determined as 39.64%; in test [2], 42.22%; in test [3] it was 32.51%; in the test on U-251 it was 5.06%; with A549, 29.66%; in test [4] it was 27.26%. The Activity in the test on NCI-H1975 was found to be 71.46%; in test [5] it was 40.59%; in test [6], 39.48%.
As to `Nc1nc(N2CCOCC2)ccc1/N=C1\C(=O)Nc2ccc(Cl)cc21`, the Activity in test [1] is 33.66%; in [2], 18.8%; in test [3] it was 18.63%; with U-251, -0.07%; in the test on A549 it was 34.07%; in test [4] it was 17.97%. Also, the Activity amounted to 56.34% in the test on NCI-H1975, 26.03% in test [5] and 37.48% in [6].
As for `O=C1Nc2ncccc2/C1=C/c1ncc[nH]1`, the Activity is -5.39% in test [1]; 3.18% in [2]; 12.69% in [3]; -2.99% in the test with U-251; 6.76% with A549; -0.35% in [4]. The Activity came out at 22.81% in the test on NCI-H1975, 0.71% in [5] and 13.74% in test [6].
As for `COc1cc(OC)c(/C=C2\C(=O)Nc3ncccc32)c(OC)c1`, the Activity in test [1] was 17.03%; in test [2], 40.41%; in [3] it was 35.63%; in the test on U-251, 7.46%; with A549, 39.96%; in [4], 2.1%. Besides, the Activity in the test on NCI-H1975 was 66.49%; in test [5], 41.21%; in [6], 53.98%.
Turning to `O=CN1CCN(c2ccc(/C=C3\C(=O)Nc4ccccc43)cc2)CC1`, the Activity in test [1] is 26.61%; in test [2] it was 25.97%; in test [3], 16.5%; in the test with U-251 it was 2.24%; with A549, 25.54%; in test [4], 7.42%. Moreover, the Activity is reported as 27.15% in the test with NCI-H1975, 27.47% in test [5] and 32.06% in [6].
Regarding `Cc1cc2cc(/N=C3\C(=O)Nc4ccc(Cl)cc43)ccc2[nH]1`, the Activity in [1] is recorded as 23.12%; in [2] it was 6.73%; in test [3], 7.05%; with U-251, 7.94%; with A549 it was 7.35%; in test [4], 9.84%. Further, the Activity in the test with NCI-H1975 came to 26.35%; in [5] it was 12.97%; in test [6] it was 8.51%.
